B-score data for 78 compounds are collected here from PubChem BioAssay AID2237 (Johns Hopkins Ion Channel Center, 2010).

Out of some 310,000 compounds screened, about 1,500 (0.48%) were called active.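 The calls were made as follows: active = B-score above 5 SD of library B-scores, and initial fluorescence ratio not above library mean plus 5 SD; inactive = the rest.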 What follows is part of a selection rich in actives, with near analogues and random picks from the rest.

The target of this experiment is Short transient receptor potential channel 4 (Mus musculus) (UniProt Q9QUQ5). The experiment in a line: TRPC4 cation channel opening, calcium rise – Fluo4 calcium, HEK293 TRPC4beta/mu-opioid cells, primary screen (AID 2237).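 As to B-score: positive B-score marks a calcium rise read as TRPC4 activation.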 Conditions: Fluo4 calcium fluorescence, at 10 µM; active compounds read high. In short, it runs like this: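 Assay system – TRPC4beta and mu-opioid receptor HEK293 stable cells · Measured by – Fluo4 fluorescence, kinetic · Schedule – dye loading 45 min room temperature, 110 s kinetic read · Read-out – B-scored integrated calcium fluorescence ratio · Controls – buffer and maximal DAMGO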
Chain of Short transient receptor potential channel 4 (Mus musculus) (Q9QUQ5 whole entry, looked up): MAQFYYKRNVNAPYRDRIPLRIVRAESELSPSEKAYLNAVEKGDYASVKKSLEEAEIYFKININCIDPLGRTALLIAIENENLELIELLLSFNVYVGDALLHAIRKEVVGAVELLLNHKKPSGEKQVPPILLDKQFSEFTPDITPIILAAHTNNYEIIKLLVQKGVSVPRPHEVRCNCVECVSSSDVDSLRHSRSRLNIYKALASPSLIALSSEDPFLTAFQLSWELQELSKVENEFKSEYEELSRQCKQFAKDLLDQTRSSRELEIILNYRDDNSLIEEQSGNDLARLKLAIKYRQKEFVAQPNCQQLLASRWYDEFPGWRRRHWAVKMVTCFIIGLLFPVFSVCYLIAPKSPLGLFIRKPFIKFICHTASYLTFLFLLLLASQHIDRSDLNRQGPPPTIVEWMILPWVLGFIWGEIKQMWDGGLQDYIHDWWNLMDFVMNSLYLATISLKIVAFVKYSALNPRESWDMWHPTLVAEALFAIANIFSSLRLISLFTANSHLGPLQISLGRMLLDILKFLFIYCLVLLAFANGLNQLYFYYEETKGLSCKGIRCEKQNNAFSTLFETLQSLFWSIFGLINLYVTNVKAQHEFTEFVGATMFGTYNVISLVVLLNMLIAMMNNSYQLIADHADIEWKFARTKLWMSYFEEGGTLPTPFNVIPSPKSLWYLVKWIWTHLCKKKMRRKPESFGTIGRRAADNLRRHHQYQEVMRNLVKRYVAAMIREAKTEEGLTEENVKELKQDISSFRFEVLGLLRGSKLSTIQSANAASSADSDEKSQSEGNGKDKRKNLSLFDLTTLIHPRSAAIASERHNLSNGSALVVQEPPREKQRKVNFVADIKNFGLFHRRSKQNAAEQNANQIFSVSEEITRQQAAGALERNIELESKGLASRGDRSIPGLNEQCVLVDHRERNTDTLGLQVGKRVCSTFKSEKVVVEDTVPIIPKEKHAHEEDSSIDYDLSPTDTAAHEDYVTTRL
For the compound `C=CCN(C(=O)c1cc(C)cc(C)c1)C1(C(=O)Nc2ccccc2)CCN(C(C)C)CC1`, the B-score result is “inactive”. For the compound `COc1ccc(Cl)cc1C(=O)NNC(=O)c1nc2nc(C)cc(C)n2n1`, the B-score result was “inactive”.

As to `COc1cc(CO)ccc1OCC(=O)Nc1cccc2ccccc12`, the B-score result is “inactive”.

Turning to `Cc1cc(C)cc(OCC(=O)NC(C)c2ccccc2)c1` (stereo not drawn), the B-score result was “inactive”. Take `O=C(c1c(F)cccc1F)N1CCN(c2ncc(Br)cn2)CC1`: the B-score is 204 (active). For the compound `COc1ccc2c(c1)OC(O)(C(F)(F)C(F)F)CC2=O` (stereo not drawn), the B-score was 82 (active). Regarding `O=C(Nc1cccnc1)c1cc(Cl)ccc1Cl`, the B-score entry was “inactive”.

With `COc1ccc(OCC(O)CNC(=O)Nc2ccc(Cl)cc2)cc1` (stereo not drawn), the B-score result is “inactive”.

In the case of `CCOc1ccc(S(=O)(=O)NCCC(=O)NCC(C)(C)N2CCOCC2)cc1`, the B-score result is “inactive”. On to `CCC(C)(C)NC(=O)C(c1ccc(O)cc1)N(Cc1ccco1)C(=O)CCC(=O)Nc1ccccn1` (stereo not drawn), for which the B-score entry was “inactive”. Next, `CCC1CCCCN1CCCNC(=O)c1cc2c(Cl)nc3ccccc3c2s1` (stereo not drawn): “inactive”; `CCNc1nc(SCCOc2ccccc2)nc(N(C)C)n1`: “inactive”.

Turning to `CC(C)Oc1ccc(CCC(=O)NNC(=S)NCc2ccccc2)cc1`, the B-score is 123 (active). Take `CN(C)CCNC(=O)Cc1ccc([N+](=O)[O-])cc1`: the B-score entry was “inactive”. For the compound `CCN(CC(=O)NCc1cccs1)C(=O)c1ccc(OC)c(S(=O)(=O)N2CCOCC2)c1`, the B-score entry is “inactive”. Regarding `CSCc1nnc(NC(=O)c2ccc(S(=O)(=O)N3CCCCC3C)cc2)o1` (stereo not drawn), the B-score result was “inactive”.

Turning to `CCOC(=O)C1(CC2CCCCO2)CCN(Cc2nc(-c3cccs3)oc2C)CC1` (stereo not drawn), the B-score is 73 (active). Next, `COc1ccc(C(=O)NC2CCN(C(=S)NCCc3ccccc3)CC2)cc1`: “inactive”; `CC12CCC(C(=O)N(NC(=O)c3ccccc3O)C1=O)C2(C)C` (stereo not drawn): “inactive”; `CC(c1cccnc1)N(CCN(C)C)C(=O)Nc1ccc(Cl)c(Cl)c1` (stereo not drawn): 62 (active). Turning to `COc1cccc(CNC(=O)CCC2CCCN(Cc3ccc(OC(F)F)cc3)C2)c1` (stereo not drawn), the B-score result is “inactive”. Next, `O=C(NCc1ccccc1)C1=C[C@@H](c2ccc(C(F)(F)F)cc2)C[C@@H](OCc2ccc(CO)cc2)O1`: “inactive”; `COC(=O)C1=C(C)N(C)C(=S)NC1c1ccccc1` (stereo not drawn): “inactive”; `Cc1ccc(C(=O)NC23CC4CC(CC(C4)C2)C3)c(Cl)c1`: “inactive”. Next, `CC(=O)OC(C)C[N+](C)(C)C` (stereo not drawn): 57 (active); `COc1ccc(C(=O)C2CCCN(Cc3cccn3-c3ccccn3)C2)c(C)c1` (stereo not drawn): “inactive”. Regarding `O=C(NCc1ccccc1)C1=C[C@@H](c2ccccc2)C[C@@H](OCCCCO)O1`, the B-score result is “inactive”. Turning to `Cc1ccc(-c2nn(-c3ccccc3)cc2CN(Cc2ccccc2)C(=O)CCC(=O)O)o1`, the B-score entry was “inactive”.

On to `Cc1cc(C)cc(C(=O)N(CCc2ccccc2)C2=CC3CCC(C2)N3C)c1` (stereo not drawn), for which the B-score was 75 (active). As for `COc1ccc(-n2nc(C(=O)NCC(=O)N3CCC(C(N)=O)CC3)c3ccccc3c2=O)cc1OC`, the B-score entry was “inactive”. For `CCOc1ccc(C(=O)NC2CCN(S(=O)(=O)CC)CC2)cc1` the value was “inactive”; for `CCOc1ccccc1C1CC(c2ccc(Cl)cc2)Nc2nc(N)nn21` (stereo not drawn), 116 (active). As for `Cc1ccc(CNC(=O)Cc2cn(C)c3ccccc23)cc1`, the B-score entry is “inactive”. For `COc1ccc(C(CNCC(=O)Nc2ccccc2F)N(C)C)cc1` (stereo not drawn), the B-score was 108 (active). Next, `O=C(COc1ccccc1Cl)N1CCCCCCC1`: “inactive”; `COc1cccc(-c2nc(CS(=O)(=O)CC(=O)NCCc3ccc(OC)c(OC)c3)c(C)o2)c1`: “inactive”. For `COc1ccc(CCN2C(=O)C(C)=C(C)C2=O)cc1OC` the value was “inactive”; for `CCOc1ccc(NS(=O)(=O)c2ccc(C(=O)NC3CCN(Cc4ccccc4)CC3)cc2)cc1`, 49 (active); for `CC(NC(=S)Nc1ccccc1)C(c1cccs1)N1CCOCC1` (stereo not drawn), “inactive”. Consider `CCCn1nc(C(=O)N2CCCc3ccccc32)c2ccccc2c1=O`, for which the B-score result was “inactive”. As for `CO/N=C/c1cn(-c2ccc(Cl)cc2)nn1`, the B-score result is “inactive”.

Turning to `CCCCn1c(-c2cccc(C)c2)nc2cc3[nH]c(=O)c(C(C)C)nc3cc21`, the B-score result was “inactive”. Next, `CC(=O)c1ccc(N2CCN(C(=O)CCc3ccccc3)CC2)cc1`: “inactive”. Take `COc1ccccc1/C=N/N1CCN(Cc2ccccc2Cl)CC1`: the B-score entry is “inactive”.

Take `S=C(Nc1ccc(Br)cc1Cl)NC1CCN(Cc2ccccc2)CC1`: the B-score is 57 (active). Turning to `Cc1onc(-c2c(Cl)cccc2Cl)c1C(=O)NNC(=O)c1c(-c2c(Cl)cccc2Cl)noc1C`, the B-score entry is “inactive”. Next, `CN(CCO)S(=O)(=O)c1ccc2c(c1)C(=O)c1cc(S(=O)(=O)N(C)CCO)ccc1-2`: “inactive”; `COc1ccc(C)cc1NC(=O)Nc1ccccc1SC`: “inactive”; `COc1ccc(CCN(C)CCN2C(=O)c3ccccc3C2=O)cc1OC`: 159 (active).

As to `CN(CC(=O)Nc1ccccc1Cl)C(=O)COc1cccc2c1OC(C)(C)C2`, the B-score entry is “inactive”. In the case of `CCOc1ccc(OCc2ccc(C(=O)N(C)c3ccccc3)o2)cc1`, the B-score result was “inactive”. With `Cc1ccc(S(=O)(=O)NCC(=O)N(CC(=O)NCC2CCCO2)c2cccc(F)c2)cc1` (stereo not drawn), the B-score entry was “inactive”.

With `CCCn1c(C2CCCN2c2nc(-c3ccc(C)cc3)cs2)nc2cc(Cl)c(N3CCCCC3)cc21` (stereo not drawn), the B-score result was “inactive”.

On to `CN(Cc1ccco1)S(=O)(=O)c1nnc(NC(=O)c2ccccc2)s1`, for which the B-score result is “inactive”. As for `C/C(=N/OC(=O)c1ccc(Br)cc1)c1ccc(C)cc1`, the B-score entry was “inactive”. On to `COc1ccc(Cl)cc1NC(=O)CNc1ccccc1F`, for which the B-score entry was “inactive”.

`COc1ccc(CNC(=O)c2ccc3oc(C(C)C)nc3c2)cc1`: the B-score result is “inactive”. For `Cc1cc(NS(=O)(=O)c2ccc(NC(=O)C(C)Oc3cccc(C)c3C)cc2)nc(C)n1` (stereo not drawn) the value was “inactive”; for `Cc1ccc(OCC(=O)NC(C)c2ccccc2)cc1C` (stereo not drawn), “inactive”.

`c1ccc(C2CCC(N3CCC(N4CCCCC4)CC3)CC2)cc1` (stereo not drawn): the B-score was 123 (active).

Turning to `Cc1cc(C(=O)Nc2ccccc2N2CCOCC2)c2ccccc2n1`, the B-score entry is “inactive”. Consider `CCCCSc1[nH]c(=O)c(C(=O)OCC)cc1C#N`, for which the B-score was 56 (active). For `O=C(CC(c1ccccc1)c1ccccc1)NCC(O)c1ccc([N+](=O)[O-])cc1` (stereo not drawn) the value was “inactive”; for `NC(=O)CSc1nnc(NC(=O)c2ccc3ccccc3c2)s1`, “inactive”; for `Cc1ccnc(NC(=O)CCNS(=O)(=O)c2ccc(C)c(C)c2)c1`, “inactive”. Turning to `COC(=O)c1cc(N2CCNCC2)nc2ccccc12`, the B-score was 87 (active). `CCCC(=O)NC(C)C(c1cccs1)N1CCN(c2ccccc2)CC1` (stereo not drawn): the B-score is 87 (active). Consider `Cc1cc(C)c2nc(N3CCC(C(=O)NCCN4CCOCC4)CC3)sc2c1`, for which the B-score result was “inactive”.

As for `COc1ccc(CN2CCNC(=O)C2CC(=O)N(C)Cc2ccccn2)cc1OC` (stereo not drawn), the B-score result is “inactive”.

On to `c1ccc(C[C@H]2CNCCN2CCC23CC4CC(CC(C4)C2)C3)cc1`, for which the B-score result was “inactive”. For `CCSc1nc(O)c(C(c2cccc(OC)c2)c2c(O)nc(SCC)[nH]c2=O)c(=O)[nH]1` the value was “inactive”; for `CC(CN1CCCCC1)c1ccccc1` (stereo not drawn), “inactive”. Regarding `O=C(NC1CCN(S(=O)(=O)c2ccc(F)cc2)CC1)c1ccccc1`, the B-score entry is “inactive”.

`CCN1C(=O)[C@H]2[C@@H](c3ccc(-c4ccc(OC)cc4)cc3)N[C@@](Cc3ccccc3)(C(=O)OC)[C@H]2C1=O`: the B-score result was “inactive”.

On to `COc1cccc2c1CCC(NC(C)=O)C2=O` (stereo not drawn), for which the B-score result was “inactive”. For `O=C(NCCc1ccccn1)c1cccnc1Oc1ccc(Cl)cc1` the value was “inactive”. As for `CC(=O)N1CC2(C)CN(C(C)=O)CC(C)(C1)C2=O`, the B-score result was “inactive”. Take `C/C=C(\C)C(=O)NCCN1C2=NC[C@H](Cc3ccc(O)cc3)N2C[C@@H]1Cc1ccc(OC)cc1`: the B-score result is “inactive”.
